CXCR6 block: inhibitors of human CXCR6 receptor | actives 0.36% (n = 360,000) | inhibition, % at 20 µM | CHO-K1 PathHunter CXCR6 beta-arrestin, luminescence; in the data active = inhibition above about 34%, passing the limit was not always enough;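 note: antagonist mode with CXCL16 agonist at 10 nM final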
Target sequence (O00574 whole entry, looked up): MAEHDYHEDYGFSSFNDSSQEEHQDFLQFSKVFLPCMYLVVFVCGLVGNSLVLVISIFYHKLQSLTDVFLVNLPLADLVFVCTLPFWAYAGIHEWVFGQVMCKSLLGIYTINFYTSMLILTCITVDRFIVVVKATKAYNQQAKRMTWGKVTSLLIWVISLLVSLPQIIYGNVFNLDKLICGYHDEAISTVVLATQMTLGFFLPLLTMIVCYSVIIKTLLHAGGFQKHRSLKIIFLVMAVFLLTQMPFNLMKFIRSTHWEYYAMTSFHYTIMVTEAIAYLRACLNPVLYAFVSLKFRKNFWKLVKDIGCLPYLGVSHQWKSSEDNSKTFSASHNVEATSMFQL
EBI2 block: EBI2 (human) antagonism; EBI2 beta-arrestin recruitment, luminescence, 7a,25-OHC stimulated; actives 0.81% (n = 360,000); AID 651636; inhibition, % at 5 µM; P32249; in the data active = inhibition above about 38%;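 note: enzyme fragment complementation signal reports receptor beta-arrestin coupling in cells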
APJ antagonist: APJ receptor antagonism. actives 0.32% (n = 330,000). P35414. AID 2521. inhibition, % at 20 µM. CHO-K1 APJ beta-arrestin complementation, luminescence;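 active = inhibition above about 40% at 20 µM, limit read from the data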;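 note: cells challenged with 10 nM apelin-13 agonist together with compound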
CCR6 antagonist: blocks CCL20-driven beta-arrestin recruitment at human CCR6 | P51684 | CHO-K1 CCR6 PathHunter beta-arrestin, luminescence, CCL20-stimulated | inhibition, % at 20 µM | actives 0.49% (n = 340,000) | AID 493098;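 active = compounds whose inhibition of the agonist-driven luminescence signal at 20 µM reaches about 50%, limit read from the data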;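 note: cells stimulated with CCL20 at 14 nM final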
m5-HT2A agonist: agonists of mouse serotonin 5-HT2A receptor (HTR2A); P35363; CHO-K1 mHTR2A beta-arrestin complementation, luminescence; percent of 30 µM serotonin response; activation, % at 7.6 µM; actives 0.66% (n = 360,000);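 active = activation above a run cutoff, the mean activation of all tested compounds plus 3 SD, cut at about 14% in these data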
APJ agonist: agonists of human APJ apelin receptor; P35414; CHO-K1 APJ PathHunter beta-arrestin, luminescence; 0% DMSO wells, 100% apelin; activation, % at 20 µM; actives 0.11% (n = 330,000); AID 2520;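 active = activation more than six SD over the plate average, tested at 20 µM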
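Material: CHO-K1 APJ beta-arrestin complementation cell line; Input: cell density 1000 per well; Incubation: compound stimulation 90 min at 25 °C, detection 60 min; Signal: luminescence from split beta-galactosidase complementation, Galacton Star/Emerald II substrate; Controls: DMSO-only wells as negative, 10 nM Apelin-13 as positive control.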
EBI2 antag conf: confirmation of human EBI2 receptor antagonists | actives 29% (n = 2,400) | EBI2 beta-arrestin luminescence, 7a,25-OHC antagonism | shares compounds with EBI2 block | inhibition, % at 5 µM;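 active = inhibition of at least 50%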
EBI2 ag: counter-screen for EBI2 antagonists: EBI2 agonist activity. shares compounds with EBI2 block. EBI2-expressing cells, agonist mode, luminescence, 60 min; 0% vehicle, 100% 7α,25-dihydroxycholesterol control. activation, % at 5 µM. 2,400 tested, under 10 active. AID 652000;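 active = activation of at least 50%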
bGal cs: counter-screen for EBI2 antagonists: E. coli beta-galactosidase inhibition; inhibition, % at 5 µM; purified beta-galactosidase, luminescent Galacton Star, 15 min; actives 1% (n = 2,400); shares compounds with EBI2 block;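 active = replicate-average signal at least 3 plate SD below neutral wells, shown as high inhibition, flagging enzyme-inhibiting false positives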;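 note: higher means stronger loss of beta-gal luminescence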
Of the large screens only hits and unclear results are named; the others gave an inactive call (follow-up assays come after a bar, where shown). In the library only some 2.1% were active in any assay of this set; here they are far more common.

COCCCN(C(=O)c1cc(-c2ccco2)nc2ccccc12)c1c(N)n(Cc2ccccc2)c(=O)[nH]c1=O	none
O=C(c1cc2ccccc2o1)N1CCN(c2ccccc2Cl)CC1	EBI2 block 86 | EBI2 antag conf 67 | EBI2 ag inactive | bGal cs inactive
O=C(c1ccco1)N1CCN(c2nc(C(F)(F)F)nc3c2nnn3Cc2ccccc2)CC1	EBI2 block 48 | EBI2 antag conf inactive | EBI2 ag inactive | bGal cs inactive
COc1cc(/C=C/C(=O)N2CCN(C(=O)/C=C/c3cc(OC)c(OC)c(OC)c3)CC2)cc(OC)c1OC	EBI2 block 46 | EBI2 antag conf inactive | EBI2 ag inactive | bGal cs inactive
CN1C2C=C3C(C#N)=C(N)C(C#N)(C#N)C(c4ccc(Br)cc4)C3C1CC2 (configuration not stated)	EBI2 block 51.3 | EBI2 antag conf 58.9 | EBI2 ag inactive | bGal cs inactive
O=c1[nH]c(CN2CCN(C/C=C/c3ccccc3)CC2)nc2ccccc12	none
O=C(c1ccco1)N1CCN(C(=O)c2cc3c(=O)oc4ccccc4c3s2)CC1	EBI2 block 80 (no result: APJ antagonist, APJ agonist) | EBI2 antag conf 61 | EBI2 ag inactive | bGal cs inactive
CC(C)Oc1cc(F)ccc1-c1cc(C(=O)Nc2cccc(C(F)(F)F)c2)[nH]n1	EBI2 block 42.5 (no result: APJ antagonist, CCR6 antagonist, APJ agonist) | EBI2 antag conf inactive | EBI2 ag inactive | bGal cs inactive
COc1ccc(/C=C/C(=O)N2CCN(S(=O)(=O)/C=C/c3ccccc3)CC2)cc1OC	EBI2 block 89 | EBI2 antag conf 73 | EBI2 ag inactive | bGal cs inactive
CN(CC(=O)NCC1CCCO1)S(=O)(=O)c1ccc2ccccc2c1 (configuration not stated)	none (no result: APJ antagonist, CCR6 antagonist, APJ agonist)
CCN(CC)c1ccc(C(=O)NNC(=O)Cn2c(=O)cnc3ccccc32)cc1	none (no result: APJ antagonist, CCR6 antagonist, APJ agonist)
O=C(/C=C/c1ccc([N+](=O)[O-])cc1)N1CCN(Cc2ccccc2)CC1	EBI2 block 90 | EBI2 antag conf 64 | EBI2 ag inactive | bGal cs inactive
c1cnc2ccc3ncccc3c2c1	none
O=C(NCc1ccco1)/C(=C/c1ccccc1F)NC(=O)c1ccccc1	none
Cc1ccc(N(C)C(=O)N2CCN(S(=O)(=O)c3ccc4ccccc4c3)CC2)cc1	EBI2 block 45 | EBI2 antag conf inactive | EBI2 ag inactive | bGal cs inactive
CSc1ccc(/C=N/NC(=O)CN2CCN(Cc3ccc(C)cc3)CC2)cc1	EBI2 block 45 | EBI2 antag conf inactive | EBI2 ag inactive | bGal cs inactive
O=C(CN1CCC(NC(=O)Nc2ccccc2)CC1)Nc1ccc([N+](=O)[O-])cc1	none
O=C(/C=C/c1cccc(Cl)c1)N1CCC(Cc2ccccc2)CC1	EBI2 block 70 | EBI2 antag conf 51 | EBI2 ag inactive | bGal cs inactive
O=C(CCCc1nc2ccccc2s1)NC(c1ccccc1)c1ccccc1	EBI2 block 77.5 | EBI2 antag conf inactive | EBI2 ag inactive | bGal cs inactive
COc1ccc(NS(=O)(=O)c2cc([N+](=O)[O-])ccc2NN=Cc2ccccc2OCC(=O)O)cc1	none
Cc1nn(CC(=O)NCCCN2CC(C)CC(C)C2)c(=O)c2cccn12 (configuration not stated)	none
Brc1ccc(OCc2nnnn2-c2ccccc2)cc1	EBI2 block 80 | EBI2 antag conf 64 | EBI2 ag inactive | bGal cs inactive
O=C(c1cc(-c2ccc(Br)cc2)n[nH]1)N1CCN(C(=O)c2ccccc2Br)CC1	EBI2 block 84.4 | EBI2 antag conf 51.6 | EBI2 ag inactive | bGal cs inactive
Cc1ccc(S(=O)(=O)N2CCN(C(=O)c3n[nH]c4ccccc34)CC2)cc1	none
O=C(CN1CCN(C(=O)C2CCN(C(=O)/C=C/c3ccccc3)CC2)CC1)Nc1ccc(F)cc1	EBI2 block 62 (no result: APJ antagonist, APJ agonist) | EBI2 antag conf inactive | EBI2 ag inactive | bGal cs inactive
COc1ccc(CN(C)C[C@H]2OCCCC[C@H](C)Oc3ccc(NC(=O)CCC(F)(F)F)cc3C(=O)N([C@@H](C)CO)C[C@@H]2C)cc1	none (no result: APJ antagonist, CCR6 antagonist, APJ agonist)
Cc1ccc(-c2[nH]ncc2/C=N/n2c(COc3ccccc3)nc3ccccc3c2=O)cc1	none
Cc1cc(N2CCN(Cc3ccccc3)CC2)n2nc(C)c(-c3ccccc3)c2n1	EBI2 block 47 | EBI2 antag conf inactive | EBI2 ag inactive | bGal cs inactive
Cc1ccc(NC(=O)c2ccc(S(=O)(=O)N3CCCCC3)cc2)cc1	EBI2 block 45 | EBI2 antag conf inactive | EBI2 ag inactive | bGal cs inactive
Cc1ccc(/C=C/C(=O)N2CCN(c3ncccn3)CC2)o1	none
COc1ccc(S(=O)(=O)Nc2ccccn2)cc1	none
O=C(CSc1ccc2ccccc2n1)N1CCC(c2noc3ccc(F)cc23)CC1	EBI2 block 38.0 | EBI2 antag conf inactive | EBI2 ag inactive | bGal cs inactive
CCOc1ccc(NC(=O)CSc2nc3ccsc3c(=O)n2CCCCCC(=O)O)cc1	none (no result: APJ antagonist, CCR6 antagonist, APJ agonist)
CCOc1ccccc1N1CCN(C(=O)c2cc(C)oc2C)CC1	none
O=C(COc1ccc(S(=O)(=O)N2CCOCC2)cc1Cl)NCC1CCCO1 (configuration not stated)	none
CN(CCCn1ccc(NC(=O)OCc2ccccc2)nc1=O)CCc1ccccn1	none (no result: APJ antagonist, CCR6 antagonist, APJ agonist)
O=C(O)C1C2CCC(O2)C1C(=O)Nc1cccc(Cl)c1 (configuration not stated)	none
CN1CN(C)C(c2ccncc2)=C1c1ccncc1	none
Cc1ccc(C)c(N2CCN(C(=O)c3cc4c(C)nc5ccccc5c4o3)CC2)c1	EBI2 block 87.9 | EBI2 antag conf 60.1 | EBI2 ag inactive | bGal cs inactive
Cc1cc(C)nc(N/N=C/c2ccccc2OCc2ccc(Br)cc2)n1	none
O=C(NCCN1CCNC1=O)C1CCC(=O)N(CCc2ccc(Cl)cc2)C1 (configuration not stated)	none
Cc1ccc(OCC(=O)N2CCN(C(=O)c3ccc([N+](=O)[O-])cc3)CC2)cc1	EBI2 block 83 | EBI2 antag conf 58 | EBI2 ag inactive | bGal cs inactive
CN(C)c1ccc(/C=C2\SC(=S)N(Nc3ncc(C(F)(F)F)cc3Cl)C2=O)cc1	none
O=c1ccc(-c2ccc(S(=O)(=O)Nc3cccc(Br)c3)o2)n[nH]1	none
Cc1ccc2oc(=O)n(CCCOc3ccccc3C)c2c1	EBI2 block 44 | EBI2 antag conf inactive | EBI2 ag inactive | bGal cs inactive
